Results reported in ChEMBL document CHEMBL1141617, “Synthesis and evaluation of antitumoral activity of ester and amide derivatives of 2-arylamino-6-trifluoromethyl-3-pyridinecarboxylic acids” (2008).
One block for each compound: values may come before it.

What was measured:
Format in all cases: functional
IGROV-1 = test: Growth inhibition of human IGROV1 cells
How it was run: (§1)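 NCI 60 human tumour cell line panel grown in RPMI1640 with 5% fetal calf serum and 2 mM L-glutamine. Cells seeded at a density set by each line's growth characteristics and preincubated 24 h. Compounds added in DMSO at 10^-4 to 10^-8 M (five 10-fold dilutions) and left 48 h continuously. Growth read by sulforhodamine B protein stain. GI50 is the molar concentration giving 50% net growth inhibition.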

SNB-75 = test: Growth inhibition of human SNB75 cells; how it was run: as §1
HOP-92 = test: Growth inhibition of human HOP92 cells; conditions: for TGI: read-out: Log TGI (converted); how it was run: as §1
OVCAR-3 = test: Growth inhibition of human OVCAR-3 cells; how it was run: as §1
MDA-MB-231 = test: Growth inhibition of human MDA-MB-231 cells; conditions: for TGI: read-out: Log TGI (converted); how it was run: as §1
U-251 = test: Growth inhibition of human U251 cells; how it was run: as §1
A498 = test: Growth inhibition of human A498 cells; how it was run: as §1
HCT-15 = test: Growth inhibition of human HCT15 cells; how it was run: as §1
SK-MEL-5 = test: Growth inhibition of human SK-MEL5 cells; how it was run: as §1
MCF7 = test: Growth inhibition of human MCF7 cells; how it was run: as §1
KM12 = test: Growth inhibition of human KM12 cells; how it was run: as §1
SR = test: Growth inhibition of human SR cells; conditions: for TGI: read-out: Log TGI (converted); how it was run: as §1
Malme-3M = test: Growth inhibition of human MALME3M cells; how it was run: as §1
HL-60 = test: Growth inhibition of human HL60 cells; conditions: for TGI: read-out: Log TGI (converted); how it was run: as §1
LOX IMVI = test: Growth inhibition of human LOXIMVI cells; how it was run: as §1
EKVX = test: Growth inhibition of human EKVX cells; how it was run: as §1
ACHN = test: Growth inhibition of human ACHN cells; how it was run: as §1
SK-OV-3 = test: Growth inhibition of human SKOV3 cells; how it was run: as §1
COLO 205 = test: Growth inhibition of human COLO205 cells; how it was run: as §1
K562 = test: Growth inhibition of human K562 cells; how it was run: as §1
MOLT-4 = test: Growth inhibition of human MOLT4 cells; how it was run: as §1
SF-295 = test: Growth inhibition of human SF295 cells; how it was run: as §1
RPMI-8226 = test: Growth inhibition of human RPMI8226 cells; how it was run: as §1
CAKI-1 = test: Growth inhibition of human CAKI1 cells; how it was run: as §1
UO-31 = test: Growth inhibition of human UO31 cells; how it was run: as §1

Structure (SMILES): Cc1cc(Cl)ccc1Nc1nc(C(F)(F)F)ccc1C(=O)N1CCN(c2cccc(Cl)c2)CC1
- GI50 (IGROV-1): 1780 nM
- GI50 (SNB-75): 1120 nM

- GI50 (OVCAR-3): 2570 nM
Structure (SMILES): Cc1ccc(Cl)cc1Nc1nc(C(F)(F)F)ccc1C(=O)Oc1ccc(Cl)cc1
- GI50 (HOP-92): 1910 nM
- TGI (OVCAR-3; read-out: Log TGI (converted)): 8910 nM

- GI50 (MDA-MB-231): 2040 nM
- GI50 (U-251): 3020 nM
- GI50 (HCT-15): 2570 nM
- GI50 (SK-MEL-5): 2820 nM
- GI50 (MCF7): 2290 nM
- GI50 (HL-60): 2040 nM
- GI50 (ACHN): 2750 nM
- GI50 (SK-OV-3): 2450 nM
- GI50 (COLO 205): 2510 nM
Structure (SMILES): Cc1cc(Cl)ccc1Nc1nc(C(F)(F)F)ccc1C(=O)Nc1cccc(C(F)(F)F)c1
- TGI (MDA-MB-231): 8130 nM
- TGI (U-251; read-out: Log TGI (converted)): 9770 nM
- GI50 (A498): 2820 nM
- TGI (A498; read-out: Log TGI (converted)): 7410 nM
- TGI (HCT-15; read-out: Log TGI (converted)): 7410 nM
- TGI (SK-MEL-5; read-out: Log TGI (converted)): 9330 nM
- TGI (MCF7; read-out: Log TGI (converted)): 7760 nM
- GI50 (KM12): 2090 nM
- GI50 (SR): 2570 nM
- TGI (SR): 8320 nM
- GI50 (HOP-92): 2190 nM
- TGI (HOP-92): 8130 nM
- GI50 (Malme-3M): 2000 nM
- TGI (Malme-3M; read-out: Log TGI (converted)): 9120 nM
- TGI (HL-60): 4680 nM
- GI50 (LOX IMVI): 2820 nM
- TGI (LOX IMVI; read-out: Log TGI (converted)): 8510 nM
- GI50 (EKVX): 1860 nM
- TGI (ACHN; read-out: Log TGI (converted)): 8910 nM
- TGI (COLO 205; read-out: Log TGI (converted)): 6170 nM

- GI50 (MDA-MB-231): 1660 nM
- GI50 (MCF7): 2400 nM
- GI50 (K562): 2400 nM
- GI50 (MOLT-4): 1550 nM
- GI50 (HL-60): 2400 nM
- GI50 (RPMI-8226): 2090 nM
Structure (SMILES): COc1ccc(NC(=O)c2ccc(C(F)(F)F)nc2Nc2ccc(Cl)cc2C)cc1Cl
- TGI (MDA-MB-231): 6760 nM
- TGI (MOLT-4; read-out: Log TGI (converted)): 4900 nM
- GI50 (SR): 1700 nM
- TGI (SR): 6460 nM
- TGI (HL-60): 5370 nM
- GI50 (SF-295): 2340 nM
- TGI (RPMI-8226; read-out: Log TGI (converted)): 4900 nM

- GI50 (SK-MEL-5): 955 nM
Structure (SMILES): COc1ccc(N2CCN(C(=O)c3ccc(C(F)(F)F)nc3Nc3cc(Cl)ccc3C)CC2)cc1
- GI50 (IGROV-1): 51.3 nM
- GI50 (CAKI-1): 1380 nM
- GI50 (HOP-92): 1480 nM
- TGI (HOP-92): 7940 nM
- GI50 (UO-31): 1700 nM

Structure (SMILES): Cc1ccc(Cl)cc1Nc1nc(C(F)(F)F)ccc1C(=O)N1CCN(c2cccc(Cl)c2)CC1
- GI50 (SR): 2750 nM
